This passage reports cytotoxicity results from ChEMBL document CHEMBL4513216, “Probing the Open Global Health Chemical Diversity Library for Multistage-Active Starting Points for Next-Generation Antimalarials” (ACS Infect Dis, 2020).

SMILES strings stand for the structures.

A short description of this series: Toxicity liver stage against HepG2, at 10uM. Also on record: test concentration 10 uM, cell line HepG2-A16-CD81EGFP. The settings on record: human, HepG2-A16-CD81EGFP cells; read-out: INHIBITION
In kind it is cell-based. Summed up: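 Uninfected HepG2-A16-CD81EGFP cells, 3 × 10^3 per well, 1536-well, plated on prespotted compound at 10 μM final, parasite-free screening media added to match infected plates; puromycin 10 μM positive, DMSO 0.5% negative; run in parallel with 48 h PbLuc assay at 37 °C, 5% CO2; viability by CellTiter-Glo luminescence, normalized to controls.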

For the molecule `CCN(CC)S(=O)(=O)NCc1ccc(-c2ccc(C(N)=O)c(C)n2)cc1`, the cytotoxicity at 10 µM was 2.77%.

`COCCN1CCC2(CC1)CC(c1cccnc1)CO2` (stereo not drawn): the cytotoxicity at 10 µM was -3.21%.

With `CC(=O)Oc1ccnc(C(F)(F)F)c1C(C)=O`, the cytotoxicity at 10 µM was -11.4%.

Consider `CCc1nccn1C1CCCN(C(=O)C2=NN(C)C(=O)CC2)C1` (stereo not drawn), for which the cytotoxicity at 10 µM was -17.7%.

In the case of `O=C(COc1ccccc1F)NCCC(O)c1ccoc1` (stereo not drawn), the cytotoxicity at 10 µM was -13.4%.

In the case of `CC(C)c1cc(NC(=O)Cn2ccc(=O)c3ccccc32)[nH]n1`, the cytotoxicity at 10 µM is -146%.

For `CC(C)(CO)Nc1c(NCc2ccccn2)c(=O)c1=O`, the cytotoxicity at 10 µM is 0.122%.

`CCN(CC)C(=O)c1ccc(Cl)c(NC(=O)c2cnc(C)cn2)c1`: the cytotoxicity at 10 µM is -0.273%.

As to `COc1ccccc1C(=O)NC[C@H]1COCc2nc3c(C)cccc3n21`, the cytotoxicity at 10 µM worked out at 0.331%.

For the molecule `Cc1ncsc1C(=O)N1CCc2[nH]nc(-c3ccc4c(c3)OCO4)c2C1`, the cytotoxicity at 10 µM is -141%.

With `Cc1cccc(NC(=O)c2cnc(C3CCCNC3)cn2)n1` (stereo not drawn), the cytotoxicity at 10 µM came out at 3.04%.

Regarding `COc1ccc2cccc(CC(=O)NCCCc3n[nH]c(C)n3)c2c1`, the cytotoxicity at 10 µM is -2.11%.

As to `CCCNC(=O)c1sccc1N(C)S(=O)(=O)c1ccc(Cl)cc1`, the cytotoxicity at 10 µM was found to be 9.22%.

In the case of `O=C(Nc1ccc(Br)cc1F)c1ccc(N2CCCCC2)nn1`, the cytotoxicity at 10 µM is 1.16%.

As to `Fc1ccc(OCC2CCCO2)c(NCc2noc(C3CC3)n2)c1` (stereo not drawn), the cytotoxicity at 10 µM was 9.61%.

Take `Cc1noc(C(C)Nc2ccc3c(c2)CCC3)n1` (stereo not drawn): the cytotoxicity at 10 µM amounted to 1.84%.

Regarding `O=S(=O)(Cc1ccccc1)NCc1ccnc(O)c1`, the cytotoxicity at 10 µM is -1.2%.

Regarding `CN(Cc1ccco1)Cc1cncc2c1CCN(S(C)(=O)=O)C2`, the cytotoxicity at 10 µM amounted to 2.11%.

As to `CC1CCCN(c2nccn3c(=O)[nH]nc23)C1` (stereo not drawn), the cytotoxicity at 10 µM worked out at 12.1%.

Turning to `CN(C)Cc1ccccc1Cn1cncc1-c1cnn(C)c1`, the cytotoxicity at 10 µM is 6.16%.

For the molecule `Cc1noc(C2CCCN(Cn3cc(Br)cn3)C2)n1` (stereo not drawn), the cytotoxicity at 10 µM was -3.67%.

For `CC(C)N1CCC(CC(=O)NCC2OCCc3ccccc32)CC1` (stereo not drawn), the cytotoxicity at 10 µM was -4.65%.

On to `O=C(NCC1CC1)[C@@H]1CCO[C@@H]2CCN(Cc3ccco3)C[C@H]21`, for which the cytotoxicity at 10 µM was -4.93%.

Consider `CCN(CC)C(=O)Cn1c(-c2ccc(Cl)cc2)nc(C)c(CCO)c1=O`, for which the cytotoxicity at 10 µM came to 2.62%.

On to `COCC(NC(=O)c1cn(-c2cccc(Cl)c2F)nn1)C1CC1` (stereo not drawn), for which the cytotoxicity at 10 µM worked out at 11.1%.

For `Cc1csc(N2CCCN(Cc3ccn(C)c(=O)c3)CC2)n1`, the cytotoxicity at 10 µM was determined as 12.8%.

For `CCn1cc(NS(=O)(=O)c2ccc(Br)s2)c(C(N)=O)n1`, the cytotoxicity at 10 µM was 2.3%.

On to `c1csc(-c2noc(CN3CCc4c(ncn4C4CC4)C3)n2)c1`, for which the cytotoxicity at 10 µM was determined as 5.93%.

Take `CN(Cc1nncn1C)C(=O)c1cc(COc2ccccc2)[nH]n1`: the cytotoxicity at 10 µM amounted to 9.23%.

Turning to `Cc1c(Br)cccc1C(=O)Nc1cc(C(N)=O)n(C)c1`, the cytotoxicity at 10 µM amounted to 0.71%.

Consider `NC(=O)c1ccnc(N2CCCC(CO)(Cc3ccc(F)cc3)C2)c1` (stereo not drawn), for which the cytotoxicity at 10 µM stood at 14.1%.

Take `CS(=O)(=O)CCNC(=O)c1cc2ccccc2nc1N1CCCC1`: the cytotoxicity at 10 µM was -6.78%.

Turning to `NCCc1nc(N(Cc2nccs2)C2CC2)c2ccccc2n1`, the cytotoxicity at 10 µM is -16.1%.

For the molecule `CC(=O)c1ccc(NC(=O)C(NC(=O)Nc2ccccc2)C(C)C)cc1` (stereo not drawn), the cytotoxicity at 10 µM was -0.719%.

On to `COC(=O)NCCC(=O)NC(C)Cc1cccc(Br)c1` (stereo not drawn), for which the cytotoxicity at 10 µM was -15.8%.

For the molecule `O=C(c1ccco1)N1CCN2C[C@H](Oc3cncnc3)C[C@H]2C1`, the cytotoxicity at 10 µM was -2.97%.

Regarding `CC(C)NC(=O)Nc1ccc(CNCc2ccc(OC(F)F)cc2)cc1`, the cytotoxicity at 10 µM was -3.95%.

For the molecule `CN(C)CCN(C)c1nc(CCc2ccccc2)nc2c1cnn2C`, the cytotoxicity at 10 µM worked out at 0.562%.

Regarding `CC(=O)N1CCCN(C(=O)NCc2ccc(-c3ccn[nH]3)cc2)CC1`, the cytotoxicity at 10 µM was 0.322%.

With `CCC(=O)Nc1cc(Cl)ccc1C(=O)N(C)Cc1noc(CC)n1`, the cytotoxicity at 10 µM came to 7.1%.

On to `COc1ccc(CNC[C@H]2COCc3nc4cc(F)ccc4n32)cn1`, for which the cytotoxicity at 10 µM was determined as 0.734%.

Consider `O=C(COCC1CCCCO1)N1CCN(Cc2ccccc2F)C(=O)C1` (stereo not drawn), for which the cytotoxicity at 10 µM came to 3.15%.

Regarding `CN(c1ncnc2ccccc12)C1CCCN(c2cccnn2)C1` (stereo not drawn), the cytotoxicity at 10 µM turned out to be 19.5%.

For `O=c1[nH]nc(CCCN2CCOCC2)n1-c1ccc(F)cc1F`, the cytotoxicity at 10 µM was 4.54%.

`Cc1ccc(NC(=O)Nc2cnc(N3CCN(C)CC3)nc2)c(Cl)c1`: the cytotoxicity at 10 µM was 6.07%.

Turning to `COCCNC(=O)[C@@]12CCO[C@@H]1CCN(Cc1scnc1C)C2`, the cytotoxicity at 10 µM is -10.6%.

With `CN(Cc1cccc(-n2cccn2)c1)C(=O)c1cccc(N(C)C)c1`, the cytotoxicity at 10 µM is -0.809%.

`CCc1nc(N2CCC3(CCC(=O)N(CCCO)C3)CC2)no1`: the cytotoxicity at 10 µM was 0.814%.

As to `CCNC(=O)N(Cc1cccc(OC)c1)C1CCC(O)CC1` (stereo not drawn), the cytotoxicity at 10 µM is -4.83%.

In the case of `O=C(Nc1ccc(OC(F)F)cc1)N1CCC(c2nnc[nH]2)CC1`, the cytotoxicity at 10 µM was found to be 7.25%.

Turning to `CCNC(=O)N1CC[C@@H](CC(=O)O)[C@@H](CC2=NCCc3ccccc32)C1`, the cytotoxicity at 10 µM amounted to 2.7%.

Consider `Cc1sc(C(=O)O)cc1S(=O)(=O)Nc1c(F)cccc1-n1cccn1`, for which the cytotoxicity at 10 µM was -1.37%.

As for `O=C(N1CCOCC1)[C@@]12CCO[C@@H]1CCN(C1CCCC1)C2`, the cytotoxicity at 10 µM is 7.83%.

As to `O=C(c1cscn1)N1CCCC(n2cncn2)C1` (stereo not drawn), the cytotoxicity at 10 µM was determined as 0.301%.

`O=C(O)c1ccnc(SCC(F)(F)F)c1`: the cytotoxicity at 10 µM is -17.6%.

Consider `O=C(NCC(O)c1ccoc1)Nc1c(F)cccc1F` (stereo not drawn), for which the cytotoxicity at 10 µM was -5.86%.

For `CCc1cnc(CN(C)C2CCN(CCn3cc(C#N)cn3)C2)o1` (stereo not drawn), the cytotoxicity at 10 µM was -8.99%.

For `CN(C)CCO[C@H]1CN(Cc2ccoc2)[C@@H]2COC[C@H]12`, the cytotoxicity at 10 µM is -1.23%.

For `CC(C)CNC(=O)CNc1c(NCc2ccccn2)c(=O)c1=O`, the cytotoxicity at 10 µM is -9.06%.

With `CS(=O)(=O)NC1CCN(C(=O)CCC2CCCO2)CC1` (stereo not drawn), the cytotoxicity at 10 µM was -0.367%.

Consider `CC(C)(CO)CCCNC(=O)N1CCc2c(F)ccc(F)c2C1`, for which the cytotoxicity at 10 µM was -2.18%.

Consider `CCC(CC)(CCCNC(=O)c1c(C)noc1C)C1OCCO1`, for which the cytotoxicity at 10 µM stood at 1.98%.

As for `CCN(Cc1csc(CS(C)(=O)=O)n1)c1cccc(F)c1`, the cytotoxicity at 10 µM stood at 7.25%.

As for `Cc1cc(CNC(=O)N2CCN(c3nc(C)c(C)s3)CC2)no1`, the cytotoxicity at 10 µM was -1.01%.

On to `Cc1cc(C)nc(N2CCN(Cc3nccn3C)CC2)n1`, for which the cytotoxicity at 10 µM was -20.9%.

Consider `CC(C)OCCS(=O)(=O)N1CCN(Cc2ccco2)CC1`, for which the cytotoxicity at 10 µM is -11.3%.

Consider `COc1ccc(C(=O)N2CCC(Oc3ccccc3)(C(=O)O)CC2)o1`, for which the cytotoxicity at 10 µM came out at 11.6%.

`CC(C)(C)C(O)CN1CCN(C(=O)COCC2CC2)CC1` (stereo not drawn): the cytotoxicity at 10 µM was found to be 5.54%.

Take `CC(=O)Nc1cccc(Cn2nc(C)nc2C)c1`: the cytotoxicity at 10 µM is -3.19%.

Regarding `c1ccc(CCNC2CCc3ncnn3C2)nc1` (stereo not drawn), the cytotoxicity at 10 µM was -4.03%.

For the molecule `CN1CC(c2ccccc2)CC12CCN(C(=O)c1ccncc1)CC2` (stereo not drawn), the cytotoxicity at 10 µM was -7.96%.

`CCc1nnc2n1CCN(C(=O)c1cnc(-c3cccs3)s1)C2`: the cytotoxicity at 10 µM is -3.28%.

In the case of `CCOc1ccc(NC(C)C(=O)Nc2cc(C)no2)cc1` (stereo not drawn), the cytotoxicity at 10 µM worked out at 7.04%.

As for `Cc1cc(NC(=O)CN2CCCC2Cn2nc(C)nc2C)on1` (stereo not drawn), the cytotoxicity at 10 µM was -3.31%.

As to `Cc1cccnc1N1CCC(c2nccn2Cc2cscn2)CC1`, the cytotoxicity at 10 µM was -0.65%.

With `Cc1occc1C(=O)N1CCc2c(COCC3CC3)cncc2C1`, the cytotoxicity at 10 µM was -0.799%.

Regarding `Cc1cc(-c2nnn(CCNS(C)(=O)=O)n2)ccc1F`, the cytotoxicity at 10 µM is -9.09%.

In the case of `CN(Cc1ccc(-n2cccn2)cc1)CC1CCCN1c1cccnn1` (stereo not drawn), the cytotoxicity at 10 µM is -3.98%.

Take `COCCc1noc(CN(C)C(=O)c2cccc(N3CCCC3=O)c2)n1`: the cytotoxicity at 10 µM was -9.91%.

For the molecule `CC1c2ncc(Cn3cncn3)n2CCN1C(=O)c1ccccn1` (stereo not drawn), the cytotoxicity at 10 µM was -0.785%.

With `Cc1ccc(C(=O)N(C)Cc2ccc(Br)s2)c(=O)[nH]1`, the cytotoxicity at 10 µM stood at 5.02%.

In the case of `Cc1cccc(C(=O)Nc2c(C(=O)N(C)C)nn(C)c2C)c1`, the cytotoxicity at 10 µM was determined as 7.58%.

Regarding `CS(=O)(=O)CCNC(=O)NCCc1cc2ccccc2o1`, the cytotoxicity at 10 µM came out at 2.8%.

Take `O=C(COCCOc1ccccc1)NC1CCN(c2ncccn2)CC1`: the cytotoxicity at 10 µM is -4.9%.

Regarding `c1cc(-c2cn[nH]c2)ccc1CN1CCNCC1`, the cytotoxicity at 10 µM came to 0.866%.

Turning to `N#Cc1ccc(CNCC2CCN(CCO)CC2)cc1`, the cytotoxicity at 10 µM was -9.7%.

On to `CC(C)CN1C(=O)C2(CCN(Cc3ccoc3)C2)c2ccccc21` (stereo not drawn), for which the cytotoxicity at 10 µM was 4.82%.

As to `CCCN(CC1COc2ccccc2O1)C(=O)C1=NN(C)C(=O)CC1` (stereo not drawn), the cytotoxicity at 10 µM is -41%.

For the molecule `CC(C)(C)NC(=O)C[C@@H]1CCNC[C@@H]1Cc1cc(C(C)(C)C)on1`, the cytotoxicity at 10 µM turned out to be 4.37%.

As to `CC(=O)N(Cc1noc(C)n1)C1CCN(Cc2ccon2)C1` (stereo not drawn), the cytotoxicity at 10 µM was determined as 4.74%.

With `CN(C)Cc1nn(C)c2c1CCN(C(=O)c1cnccn1)C2`, the cytotoxicity at 10 µM is -134%.

For the molecule `CC(NS(=O)(=O)N(C)C(C)C)C(=O)N(C)C` (stereo not drawn), the cytotoxicity at 10 µM stood at 7.95%.

Regarding `N#Cc1cccnc1N1CCN(S(=O)(=O)NCc2ccccc2)CC1`, the cytotoxicity at 10 µM came to 6.1%.

For `Cc1nc2c(c(NCC(O)c3ccccc3Cl)n1)CCNCC2` (stereo not drawn), the cytotoxicity at 10 µM is -2.88%.

Consider `COCCC(=O)N(C)Cc1nc(C(F)(F)F)cs1`, for which the cytotoxicity at 10 µM is 23.3%.

Turning to `CCC(Nc1cccc(Oc2ccccn2)c1)C(N)=O` (stereo not drawn), the cytotoxicity at 10 µM worked out at 9.55%.

Consider `COc1ccc(C(O)CNC(=O)Cn2ccc(=O)n(C)c2=O)cc1` (stereo not drawn), for which the cytotoxicity at 10 µM stood at 6.45%.

Turning to `CCn1cc(NC(=O)CN2CCC(Oc3ccccc3C)CC2)c(C)n1`, the cytotoxicity at 10 µM turned out to be 0.343%.
